Calls of active or inactive are those of the source. The rule behind the calls is not given here.
How the values were obtained:
[1] = system: Mus musculus; assay: Activity at cathepsin S in zymosan-induced inflammatory paw edema mouse model assessed as ipsi/contralateral paw fluorescent signal at 13.3 uM, iv after 24 hrs; type: functional, organism-based
[2] = target: Matrix metalloproteinase-14 (Homo sapiens) (UniProt P50281); assay: Activity at MMP14
Outline: (§1)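 Recombinant protease (10–40 nM final) incubated with 60.0 µM probe substrate; NIR fluorescence of cleaved quenched probe measured as in the in vitro cathepsin assay (λex 710 nm, λem 767 nm).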

[3] = target: Matrix metalloproteinase-9 (Homo sapiens) (UniProt P14780); assay: Activity at MMP9; outline: as §1
[4] = target: Neutrophil collagenase (Homo sapiens) (UniProt P22894); assay: Activity at MMP8; outline: as §1
[5] = system: Mus musculus; assay: Activity at cathepsin S in zymosan-induced inflammatory paw edema mouse model assessed as ipsi/contralateral paw fluorescent signal at 20 uM, iv after 10 mins; type: functional, organism-based
Outline: (§2)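 Mice given zymosan in one hind paw (n = 3); 24 h later 20 µM probe in PBS iv via tail vein (800 nmol/kg). Under 1.5–2% isoflurane, body temperature held with heating pads; tail and upper body masked; images at 10 min, 1, 3, 6, 24 h; identical ROIs over both hind paws, ipsi/contralateral ratio.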

[6] = system: Mus musculus; assay: Activity at cathepsin S in zymosan-induced inflammatory paw edema mouse model assessed as ipsi/contralateral paw fluorescent signal at 20 uM, iv after 180 mins; type: functional, organism-based; outline: as §2
[7] = target: Stromelysin-1 (Homo sapiens) (UniProt P08254); assay: Activity at MMP3; outline: as §1
[8] = system: Mus musculus; assay: Activity at cathepsin S in zymosan-induced inflammatory paw edema mouse model assessed as ipsi/contralateral paw fluorescent signal at 20 uM, iv in presence of 10 to 30 ug/ml E-64; type: functional, organism-based; settings: in the assay text read “10 to 30 mg/kg” for “10 to 30 ug/ml”
Outline: (§3)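 Zymosan paw inflammation; groups n = 3. Dexamethasone 10 mg/kg oral in 0.6% methylcellulose/0.5% Tween80 1 day before zymosan, shortly after, and 1 h before probe; or E-64 10 or 30 mg/kg ip in 40% DMSO/PBS 2 days and 1 day before, shortly after zymosan, and 1 h before probe. Probe 20 µM iv (800 nmol/kg) 24 h post-zymosan; ipsi/contralateral paw fluorescence imaged.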

[9] = system: Mus musculus; assay: Activity at cathepsin S in zymosan-induced inflammatory paw edema mouse model assessed as ipsi/contralateral paw fluorescent signal at 20 uM, iv in presence of Dexamethasone; type: functional, organism-based; outline: as §3
[10] = system: CC(C)(C)OC(=O)NCC[C@H](NC(=O)[C@H](CC1CCCCC1)NC(=O)N1CCOCC1)C(=O)NCCNC(=O)OCC1c2ccccc2-c2ccccc21; assay: Activity at recombinant cathepsin B
Outline: (§4)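 Active-site-titrated (E-64) recombinant human cathepsins B, L, S and in-house cathepsin K, 10 nM final in pH 6.5 acetate/HEPES buffer with 300 mM NaCl, 0.001% Pluronic and L-cysteine; DMSO-dissolved Cy7/BHQ-3 quenched substrate 0.8–40 µM final (DMSO ≤1%); fluorescence read at 25 °C (λex 710, λem 767 nm); steady-state data fitted by non-linear least squares to Michaelis–Menten with substrate inhibition.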

[11] = system: CC(C)(C)OC(=O)NCC[C@H](NC(=O)[C@H](CC1CCCCC1)NC(=O)N1CCOCC1)C(=O)NCCNC(=O)OCC1c2ccccc2-c2ccccc21; assay: Ratio of Kcat/Km for recombinant cathepsin B; outline: as §4

Chain of Stromelysin-1 (Homo sapiens) (P08254 100-477 limits assumed): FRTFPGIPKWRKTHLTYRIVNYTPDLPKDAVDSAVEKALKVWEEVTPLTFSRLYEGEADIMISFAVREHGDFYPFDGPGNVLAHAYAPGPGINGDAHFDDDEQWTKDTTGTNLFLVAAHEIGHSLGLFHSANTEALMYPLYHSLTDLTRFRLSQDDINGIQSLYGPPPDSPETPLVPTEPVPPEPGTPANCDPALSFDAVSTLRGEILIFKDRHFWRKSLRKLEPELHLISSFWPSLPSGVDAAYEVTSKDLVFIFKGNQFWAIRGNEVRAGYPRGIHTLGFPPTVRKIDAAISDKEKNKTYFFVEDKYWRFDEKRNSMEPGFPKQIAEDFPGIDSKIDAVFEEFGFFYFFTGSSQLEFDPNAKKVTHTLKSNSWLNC
Chain of Matrix metalloproteinase-9 (Homo sapiens) (P14780 whole entry): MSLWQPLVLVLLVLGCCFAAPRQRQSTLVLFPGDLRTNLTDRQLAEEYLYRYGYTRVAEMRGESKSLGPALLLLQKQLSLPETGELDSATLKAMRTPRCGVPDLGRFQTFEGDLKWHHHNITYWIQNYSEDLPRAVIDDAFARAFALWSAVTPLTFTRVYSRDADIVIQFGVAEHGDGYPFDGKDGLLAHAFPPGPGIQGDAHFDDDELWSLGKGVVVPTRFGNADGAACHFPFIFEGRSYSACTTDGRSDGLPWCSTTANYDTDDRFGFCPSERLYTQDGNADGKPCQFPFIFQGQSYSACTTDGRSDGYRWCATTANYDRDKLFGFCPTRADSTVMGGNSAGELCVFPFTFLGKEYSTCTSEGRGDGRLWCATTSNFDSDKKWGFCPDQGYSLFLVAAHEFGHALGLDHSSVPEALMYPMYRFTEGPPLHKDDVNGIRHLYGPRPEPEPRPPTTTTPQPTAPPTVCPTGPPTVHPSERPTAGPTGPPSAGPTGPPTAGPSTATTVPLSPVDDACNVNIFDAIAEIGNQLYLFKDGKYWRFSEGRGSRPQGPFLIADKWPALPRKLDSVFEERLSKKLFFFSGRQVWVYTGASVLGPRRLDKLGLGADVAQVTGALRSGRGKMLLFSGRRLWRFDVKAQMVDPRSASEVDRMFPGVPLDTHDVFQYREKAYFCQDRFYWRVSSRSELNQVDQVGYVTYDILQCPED
Chain of Neutrophil collagenase (Homo sapiens) (P22894 101-467 limits assumed): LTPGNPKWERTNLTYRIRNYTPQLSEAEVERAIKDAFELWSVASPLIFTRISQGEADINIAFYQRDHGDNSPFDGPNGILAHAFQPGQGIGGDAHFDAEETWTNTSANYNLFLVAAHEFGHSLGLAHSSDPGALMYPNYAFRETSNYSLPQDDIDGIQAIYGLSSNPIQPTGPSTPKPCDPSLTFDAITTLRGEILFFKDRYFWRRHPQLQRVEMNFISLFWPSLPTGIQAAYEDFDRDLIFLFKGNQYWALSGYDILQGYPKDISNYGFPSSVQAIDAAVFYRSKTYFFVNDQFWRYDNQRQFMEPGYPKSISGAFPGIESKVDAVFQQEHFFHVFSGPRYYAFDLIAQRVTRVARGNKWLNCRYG

Compound | Activity [1] | Activity [2] | Activity [3] | Activity [4] | Activity [5] | Activity [6] | Activity [7] | Activity [8] | Activity [9] | Km [10] [mM] | kcat/Km [11] [M⁻¹ s⁻¹]
CCN(CC)c1ccc2nc3ccc(/N=N/c4ccc(N(C)CCCC(=O)NCCNC(=O)[C@H](CCNC(=O)CCCCCN5\C(=C/C=C/C=C/C=C/C6N(CC)c7ccc(S(=O)(=O)O)cc7C6(C)C)C(C)(C)c6cc(S(=O)(=O)[O-])ccc65)NC(=O)[C@H](CC5CCCCC5)NC(=O)N5CCOCC5)cc4)cc3[n+](-c3ccccc3)c2c1 (stereo partly specified) | Active | inactive | inactive | inactive | Active | Active | inactive | inactive | inactive | – | –
Cathepsin B (Homo sapiens) (from UniProt P07858) | – | – | – | – | – | – | – | – | – | 3.2 | 332
